Key:
Oryctolagus cuniculus [1] = experiment: Percent of 3-Methyl-thiazolidin-2-ylideneamine as administered dose was reported in rabbit 4 by Gas-liquid chromatographic analysis; format: ADME, organism-based; settings: in vivo
Outline: (§1)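 Rabbits 3 (single 100 mg/kg) and 4 (two 100 mg/kg doses 2 h apart) were gavaged with [14C]-labelled parent amide (204.6 dpm/μg). They were not killed; urine was collected 0-24 h. The metabolite was quantified by GLC of trimethylsilylated extracts against an internal-standard peak-height-ratio curve. Results are given as % of urinary radioactivity or % of administered dose, mean of two determinations.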

Oryctolagus cuniculus [2] = experiment: 100 mg/kg of [14C]- radiolabeled compound was intravenously (gavage) injected in rabbit3, and radioactivity content in feces was estimated at total hours; format: ADME, organism-based; settings: rabbit, in vivo, po, in the assay text read “orally (gavage) administered” for “intravenously (gavage) injected”
Outline: (§2)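 Rabbit given 100 mg/kg [14C]-labelled drug by gavage, 204.6 dpm/μg, in water/0.1 N HCl at 6.66 mg/mL. Rabbit 1 was killed at 2 h and liver, lung, kidney and blood taken; tissue values are μg equivalents/g and tissue:plasma ratio. Rabbit 3 was kept for urine (0-24, 24-48, 48-72 h) and feces (0-48 h), expressed as % of dose.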

Oryctolagus cuniculus [3] = experiment: 100 mg/kg of [14C]- radiolabeled compound was orally administered in rabbit3, and radioactivity content in urine was estimated at 0-24 hr; settings: rabbit, in vivo, po
Oryctolagus cuniculus [4] = experiment: 200 mg/kg of [14C]- radiolabeled compound was intravenously (gavage) injected in rabbit4, and radioactivity content in feces was estimated at 0-48 hr; format: ADME, organism-based; settings: rabbit, in vivo, po, in the assay text read “orally (gavage) administered” for “intravenously (gavage) injected”
Outline: (§3)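 Rabbit given two 100 mg/kg gavage doses of [14C]-labelled drug, 2 h apart, 204.6 dpm/μg, 6.66 mg/mL in water/0.1 N HCl. Rabbit 2 was killed 2 h after the last dose and liver, lung, kidney and plasma taken (μg equivalents/g; tissue:plasma ratio). Rabbit 4 gave urine over 0-4, 0-24, 24-48 and 48-72 h and feces over 0-48 h, as % of dose.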

Oryctolagus cuniculus [5] = experiment: Percent of 3-Methyl-thiazolidin-2-ylideneamine as administered dose was reported in rabbit 2; format: ADME, organism-based; settings: in vivo
[6] = tested on: Indolethylamine N-methyltransferase (Oryctolagus cuniculus); experiment: In vivo evaluation of specific activity against rabbit lung Indoleethylamine-N-methyltransferase at intravenous dose of 5 mg/kg
Oryctolagus cuniculus [7] = experiment: 100 mg/kg of [14C]- radiolabeled compound was orally (gavage) administered in rabbit3, and radioactivity content in urine was estimated at 24-48 h; settings: rabbit, in vivo, po
Oryctolagus cuniculus [8] = experiment: Radioactivity measurements were performed following oral administration of the 100 mg/kg in rabbit 8 after 6 hr in plasma; format: ADME, organism-based; parameters: dose 100 mg/kg, route oral; settings: in vivo
Outline: (§4)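 Male rabbits (900-1060 g) received [14C]-labelled parent amide, 100 mg/kg (251.7 dpm/μg, pH about 4.5), by gavage. At 2 or 6 h they were killed by air injection into the ear vein. Blood was drawn by cardiac puncture; brain and lung were homogenized in water (1 g = 10 mL). Radioactivity is expressed as μg equivalents of parent per g or mL.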

Oryctolagus cuniculus [9] = experiment: Radioactivity measurements were performed following oral administration of the 100 mg/kg in rabbit 5 after 2 hr lung; format: ADME, organism-based; parameters: dose 100 mg/kg, route oral; settings: in vivo; outline: as §4
Oryctolagus cuniculus [10] = experiment: 100 mg/kg of [14C]- radiolabeled compound was orally (gavage) injected in rabbit1plasma, and radioactivity content in feces was estimated; format: ADME, organism-based; settings: rabbit, in vivo, po; outline: as §2
Oryctolagus cuniculus [11] = experiment: 200 mg/kg of [14C]- radiolabeled compound was orally administered in rabbit2, and radioactivity content in urine was estimated at 0-4 hr; settings: rabbit, in vivo, po
Oryctolagus cuniculus [12] = experiment: Radioactivity measurements were performed following oral administration of the 100 mg/kg in rabbit 7 after 6 hr in plasma; format: ADME, organism-based; parameters: dose 100 mg/kg, route oral; settings: in vivo; outline: as §4
Oryctolagus cuniculus [13] = experiment: 200 mg/kg of [14C]- radiolabeled compound was intravenously (gavage) injected in rabbit4, and radioactivity content in feces was estimated at total hours; format: ADME, organism-based; settings: rabbit, in vivo, po, in the assay text read “orally (gavage) administered” for “intravenously (gavage) injected”; outline: as §3
Oryctolagus cuniculus [14] = experiment: Evaluation of formation of 3-Methyl-thiazolidin-2-ylideneamine from the radiolabeled compound, orally administered, from rabbit 2,4 liver was analyzed by Gas-liquid chromatographic analysis; format: ADME, organism-based; settings: in vivo, po
Outline: (§5)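 Rabbit 2 was gavaged twice with [14C]-labelled parent amide, 100 mg/kg each dose (204.6 dpm/μg), 2 h apart, and killed 2 h after the second dose. Urine (0-4 h), blood, liver, lung and kidney were taken. The metabolite was measured by GLC of trimethylsilyl derivatives (3% OV-210, 95 °C, internal standard 3-ethyl-2-thiazolidinimine). Values are % of radioactivity as metabolite, mean of two determinations.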

Oryctolagus cuniculus [15] = experiment: Percent of 3-Methyl-thiazolidin-2-ylideneamine as administered dose was reported in rabbit 3 by Gas-liquid chromatographic analysis; format: ADME, organism-based; settings: in vivo; outline: as §1
Oryctolagus cuniculus [16] = experiment: Evaluation of formation of 3-Methyl-thiazolidin-2-ylideneamine from the radiolabeled compound, orally administered, from rabbit 1,2 plasma was analyzed by Gas-liquid chromatographic analysis; format: ADME, organism-based; settings: in vivo, po
Outline: (§6)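 Rabbit 1 was given [14C]-labelled parent amide, 100 mg/kg (204.6 dpm/μg), orally by gavage and killed 2 h later. Urine (0-2 h), blood, liver, lung and kidney were collected. Samples were extracted, trimethylsilylated with BSA/pyridine at 70 °C for 12-16 h, and run by GLC on 3% OV-210 at 95 °C against the internal standard 3-ethyl-2-thiazolidinimine. Output is % of radioactivity present as the metabolite, mean of two determinations.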

Oryctolagus cuniculus [17] = experiment: Percent of 3-Methyl-thiazolidin-2-ylideneamine as administered dose was reported in rabbit 1; format: ADME, organism-based; settings: in vivo
Oryctolagus cuniculus [18] = experiment: 100 mg/kg of [14C]- radiolabeled compound was orally administered in rabbit3, and radioactivity content in urine was estimated at total hours; settings: rabbit, in vivo, po
Oryctolagus cuniculus [19] = experiment: Evaluation of formation of 3-Methyl-thiazolidin-2-ylideneamine from the radiolabeled compound, orally administered, from rabbit 2,4 plasma was analyzed by Gas-liquid chromatographic analysis; format: ADME, organism-based; settings: in vivo, po; outline: as §5
Oryctolagus cuniculus [20] = experiment: Evaluation of formation of 3-Methyl-thiazolidin-2-ylideneamine from the radiolabeled compound, orally administered, from rabbit 2,4 kidney was analyzed by Gas-liquid chromatographic analysis; format: ADME, organism-based; settings: in vivo, po; outline: as §5
Oryctolagus cuniculus [21] = experiment: Evaluation of formation of 3-Methyl-thiazolidin-2-ylideneamine from the radiolabeled compound, orally administered, from rabbit 1,2 liver was analyzed by Gas-liquid chromatographic analysis; format: ADME, organism-based; settings: in vivo, po; outline: as §6
Oryctolagus cuniculus [22] = experiment: Evaluation of formation of 3-Methyl-thiazolidin-2-ylideneamine from the radiolabeled compound, orally administered, from rabbit 1,2 kidney was analyzed by Gas-liquid chromatographic analysis; format: ADME, organism-based; settings: in vivo, po; outline: as §6
Oryctolagus cuniculus [23] = experiment: Evaluation of formation of 3-Methyl-thiazolidin-2-ylideneamine from the radiolabeled compound, orally administered, from rabbit 4 urine was analyzed at 0-2 hr by Gas-liquid chromatographic analysis; format: ADME, organism-based; settings: in vivo, po, in the assay text read “0-24 hr” for “0-2 hr”; outline: as §1
Oryctolagus cuniculus [24] = experiment: Evaluation of formation of 3-Methyl-thiazolidin-2-ylideneamine from the radiolabeled compound, orally administered, from rabbit 2 urine was analyzed at 0-2 hr by Gas-liquid chromatographic analysis; format: ADME, organism-based; settings: in vivo, po, in the assay text read “0-4 hr” for “0-2 hr”; outline: as §5
Oryctolagus cuniculus [25] = experiment: Evaluation of formation of 3-Methyl-thiazolidin-2-ylideneamine from the radiolabeled compound, orally administered, from rabbit 1 urine was analyzed at 0-2 hr by Gas-liquid chromatographic analysis; settings: in vivo, po

With CN1CCS/C1=N\C(=O)CCC(=O)/N=C1/SCCN1C as the molecule, how does the Administered dose (Oryctolagus cuniculus [1]) read?
The Administered dose was 41.3%.

And the Administered dose (Oryctolagus cuniculus [2])?
Its Administered dose is 90.7%.

What about the Administered dose (Oryctolagus cuniculus [3]) of the same molecule?
Its Administered dose is 85.9%.

What about the Administered dose (Oryctolagus cuniculus [4]) of the same molecule?
Its Administered dose is 6%.

What about the Administered dose (Oryctolagus cuniculus [5]) of the same molecule?
Its Administered dose is 10.8%.

What about the Specific activity [6] of the same molecule?
The Specific activity was 37000 dpm.

What about the Administered dose (Oryctolagus cuniculus [7]) of the same molecule?
Its Administered dose is 0.8%.

What about the Radioactivity level (Oryctolagus cuniculus [8]) of the same molecule?
Its Radioactivity level is 4 µg/mL.

What about the Radioactivity level (Oryctolagus cuniculus [9]) of the same molecule?
Its Radioactivity level is 36.4 µg/g.

What about the Plasma concentration (Oryctolagus cuniculus [10]) of the same molecule?
Its Plasma concentration is 23.5 µg/g.

What about the Administered dose (Oryctolagus cuniculus [11]) of the same molecule?
The Administered dose was 24%.

What about the Radioactivity level (Oryctolagus cuniculus [12]) of the same molecule?
The Radioactivity level was 4.1 µg/mL.

And the Administered dose (Oryctolagus cuniculus [13])?
The Administered dose was 94%.

And the Radioactivity (Oryctolagus cuniculus [14])?
Its Radioactivity is 34.4%.

And the Administered dose (Oryctolagus cuniculus [15])?
The Administered dose was 41.2%.

And the Radioactivity (Oryctolagus cuniculus [16])?
Its Radioactivity is 26.5%.

What about the Administered dose (Oryctolagus cuniculus [17]) of the same molecule?
The Administered dose was 27.9%.

What about the Administered dose (Oryctolagus cuniculus [18]) of the same molecule?
The Administered dose was 86.9%.

And the Radioactivity (Oryctolagus cuniculus [19])?
Its Radioactivity is 48.9%.

What about the Radioactivity (Oryctolagus cuniculus [20]) of the same molecule?
Its Radioactivity is 65.3%.

And the Radioactivity (Oryctolagus cuniculus [21])?
Its Radioactivity is 37.9%.

What about the Radioactivity (Oryctolagus cuniculus [22]) of the same molecule?
Its Radioactivity is 72.8%.

What about the Radioactivity (Oryctolagus cuniculus [23]) of the same molecule?
Its Radioactivity is 48.7%.

And the Radioactivity (Oryctolagus cuniculus [24])?
Its Radioactivity is 44.7%.

And the Percent of urinary radioactivity (Oryctolagus cuniculus [25])?
The Percent of urinary radioactivity was 57.2%.

From ChEMBL document CHEMBL1121475, “Inhibitors of indoleethylamine N-methyltransferase. Derivatives of 3-methyl-2-thiazolidinimine. In vitro, in vivo, and metabolic studies” (J Med Chem, 1980)
